Experimental data: ChEMBL document CHEMBL1139365, “Inhibition of MDR1 activity in vitro by a novel class of diltiazem analogues: toward new candidates” (J Med Chem, 2009)
Active and inactive are the calls of the source. The rule behind the calls is not given here.

Experiments:
A2780 ADR [1] = assay: Reversal of P-gp 170-mediated multidrug resistance in human A2780/DX3 cells assessed as increase in intracellular doxorubicin accumulation at 5 times IC5 pretreated for 2 hrs before doxorubicin administration measured after 2 hrs by flow cytometry; type: cell-based
Outline: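 A2780/DX3 cells (kept in 0.1 μM doxorubicin, drug withdrawn 2–3 days before use) seeded in flasks, grown 24 h to 75–85% confluence. Modulator given at five times the 5%-growth-inhibition concentration for 2 h, then 10 μM doxorubicin for 2 h more. Cells trypsinized, fixed in 3.7% paraformaldehyde/2% sucrose in PBS. Flow cytometry, 488 nm excitation, 575 nm bandpass. Read-out is MFI, with % increase taken from the MFI ratio to doxorubicin alone.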

A2780 [2] = assay: Antiproliferative activity against human A2780 cells after 3 days by MTT assay; type: functional, cell-based; settings: for IC50: Homo sapiens, A2780, 72 h
Outline: (§1)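 Cells plated 6–8 h in 96-well plates. Compound alone, in duplicate at ≥5 concentrations (3-fold serial dilutions, top 100 μM), with final DMSO […] after predilution in FCS. After 3 days, MTT 4 h at 37 °C, formazan dissolved in DMSO, A540. IC50 taken from single dose–response curves; 3–4 experiments. A2780/DX3 kept doxorubicin-free 2–3 days beforehand.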

A2780 ADR [3] = assay: Reversal of P-gp 170-mediated multidrug resistance in human A2780/DX3 cells assessed as reduction in doxorubicin IC50 at IC5 pretreated for 6 hrs before doxorubicin administration measured after 3 days by MTT assay; type: cell-based; design: scale not given: the % may be the effect or the level left
Outline: (§2)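 A2780/DX3 cells went into medium holding the modulator at its MTT-derived 0% or 5% growth-inhibition concentration. Doxorubicin (30–0.048 μM serial dilutions, modulator kept constant) was added 6 h later. MTT (2 mg/mL) was added after 3 days for 4 h at 37 °C, formazan dissolved in DMSO, A540 read. IC50 came from dose–response curves, repeated 4–6 times. % reduction is versus doxorubicin alone in the same experiment. Kruskal–Wallis/Mann–Whitney tests.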

A2780 ADR [4] = assay: Reversal of P-gp 170-mediated multidrug resistance in human A2780/DX3 cells assessed as reduction in doxorubicin IC50 at IC0 pretreated for 6 hrs before doxorubicin administration measured after 3 days by MTT assay; type: cell-based; design: scale not given: the % may be the effect or the level left; outline: as §2
A2780 [5] = assay: Antiproliferative activity against human A2780 cells at 2.22 uM after 3 days by MTT assay; type: functional; settings: A2780, 72 h
[6] = Antiproliferative activity against human A2780/DX3 cells after 3 days by MTT assay; type: functional, cell-based; settings: for IC50: Homo sapiens, A2780/DX3, 72 h; outline: as §1
[7] = Antiproliferative activity against human A2780/DX3 cells at 2.40 uM after 3 days by MTT assay; type: functional; settings: A2780/DX3, 72 h
[8] = Down regulation of P-gp 170 expression in human A2780/DX3 cells after 72 hrs by flow cytometry; type: functional, cell-based
Outline: (§3)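 Cells exposed 72 h to compound at concentrations giving 5% or 0% growth inhibition. Then washed in PBS/2% FCS; 2.5 × 10^5 cells stained at 4 °C with anti-Pgp MM4.17 monoclonal, then FITC goat anti-mouse IgG, and analysed by flow cytometry.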

A2780 [9] = assay: Down regulation of P-gp 170 expression in human A2780 cells after 72 hrs by flow cytometry; type: functional, cell-based; outline: as §3
A2780 [10] = assay: Antiproliferative activity against human A2780 cells at 1.3 uM after 3 days by MTT assay; type: functional; settings: A2780, 72 h
[11] = Antiproliferative activity against human A2780/DX3 cells at 2.2 uM after 3 days by MTT assay; type: functional; settings: A2780/DX3, 72 h
[12] = Blockade of L-type calcium channel
A2780 [13] = assay: Antiproliferative activity against human A2780 cells at 0.20 uM after 3 days by MTT assay; type: functional; settings: A2780, 72 h
[14] = Antiproliferative activity against human A2780/DX3 cells at 15.6 uM after 3 days by MTT assay; type: functional; settings: A2780/DX3, 72 h
[15] = Antiproliferative activity against human A2780/DX3 cells at 1.0 uM after 3 days by MTT assay; type: functional; settings: A2780/DX3, 72 h
A2780 [16] = assay: Antiproliferative activity against human A2780 cells at 1.5 uM after 3 days by MTT assay; type: functional; settings: A2780, 72 h
A2780 [17] = assay: Antiproliferative activity against human A2780 cells at 3.1 uM after 3 days by MTT assay; type: functional; settings: A2780, 72 h
[18] = Antiproliferative activity against human A2780/DX3 cells at 3.7 uM after 3 days by MTT assay; type: functional; settings: A2780/DX3, 72 h
[19] = Antiproliferative activity against human A2780/DX3 cells at 1.9 uM after 3 days by MTT assay; type: functional; settings: A2780/DX3, 72 h
A2780 [20] = assay: Antiproliferative activity against human A2780 cells at 5.3 uM after 3 days by MTT assay; type: functional; settings: A2780, 72 h
A2780 [21] = assay: Antiproliferative activity against human A2780 cells at 12.2 uM after 3 days by MTT assay; type: functional; settings: A2780, 72 h
A2780 [22] = assay: Antiproliferative activity against human A2780 cells at 6.1 uM after 3 days by MTT assay; type: functional; settings: A2780, 72 h
[23] = Antiproliferative activity against human A2780/DX3 cells at 0.5 uM after 3 days by MTT assay; type: functional; settings: A2780/DX3, 72 h
[24] = Antiproliferative activity against human A2780/DX3 cells at 4.5 uM after 3 days by MTT assay; type: functional; settings: A2780/DX3, 72 h
A2780 [25] = assay: Antiproliferative activity against human A2780 cells at 0.72 uM after 3 days by MTT assay; type: functional; settings: A2780, 72 h

Row | Compound | IC50 (A2780 [2]) [µM] | Activity (A2780 ADR [1]) [%] | IC5 (A2780 [2]) [µM] | Activity (A2780 ADR [3]) [%] | Activity (A2780 ADR [4]) [%] | IC5 [6] [µM] | IC50 [6] [µM] | also measured
1 | CCCCCCCCCCCCCCCCCCOC1(c2ccc(Cl)cc2)SC=C(C)n2c1noc2=O (configuration not stated) | > 100 | < 48 | 4.74 | -20 | -24 | 6.74 | > 100 | inhibition at 2.22 µM (A2780 [5]): 0%; inhibition at 2.4 µM [7]: 0%
2 | CC1=CSC(O)(c2cccc([N+](=O)[O-])c2)c2noc(=O)n21 (configuration not stated) | 159 | < 48 | 3.95 | 10 | -21 | 15.9 | 129 | inhibition at 3.1 µM (A2780 [17]): 0%; inhibition at 3.7 µM [18]: 0%
3 | CC1=CSC(O)(c2cccc(C(F)(F)F)c2)c2noc(=O)n21 (configuration not stated) | 60 | < 48 | 18.3 | -4 | -22 | 12.6 | 71 | inhibition at 1.9 µM [19]: 0%; inhibition at 5.3 µM (A2780 [20]): 0%
4 | CC1=CSC(O)(c2ccc(C)cc2)c2noc(=O)n21 (configuration not stated) | > 100 | < 48 | 28.8 | -1 | 4 | 31.1 | > 100 | inhibition at 6.1 µM (A2780 [22]): 0%; inhibition at 0.5 µM [23]: 0%
5 | CCCCCCCCCCCCCCCOC1(c2ccc(Cl)cc2)SC=C(C)n2c1noc2=O (configuration not stated) | > 100 | < 48 | 2.1 | -13 | -14 | 14.6 | > 100 | inhibition at 4.5 µM [24]: 0%; inhibition at 0.72 µM (A2780 [25]): 0%

More lines, main results first:

Row | IC50 (A2780 [2]) [µM] | Compound | Activity (A2780 ADR [1]) [%] | IC5 (A2780 [2]) [µM] | Activity (A2780 ADR [3]) [%] | Activity (A2780 ADR [4]) [%] | IC5 [6] [µM] | IC50 [6] [µM] | also measured
6 | 163 | COc1ccc([C@@H]2Sc3ccccc3N(CCN(C)C)C(=O)[C@@H]2OC(C)=O)cc1 [DILTIAZEM] | 699 | 2.8 | -84 | -72 | 20.6 | > 100 | Activity [8]: inactive; Activity (A2780 [9]): inactive; inhibition at 1.3 µM (A2780 [10]): 0%; inhibition at 2.2 µM [11]: 0%; EC50 [12]: 0.79 µM
7 | 108 | CCCCCOC1(c2ccc(Br)cc2)SC=C(C)n2c1noc2=O (configuration not stated) | 52 | 2.6 | -43 | -31 | 41.8 | > 100 | Activity [8]: inactive; Activity (A2780 [9]): inactive; inhibition at 0.2 µM (A2780 [13]): 0%; inhibition at 15.6 µM [14]: 0%
8 | > 100 | CCOC1(c2ccc(Br)cc2)SC=C(C)n2c1noc2=O (configuration not stated) | < 48 | 3.3 | -8 | 6 | 7.8 | > 100 | inhibition at 1 µM [15]: 0%; inhibition at 1.5 µM (A2780 [16]): 0%; EC50 [12]: 0.04 µM
9 | 89 | CCCCOC1(c2ccc(Cl)cc2)SC=C(C)n2c1noc2=O (configuration not stated) | < 48 | 19.7 | -16 | -21 | 2.2 | 49 | inhibition at 1 µM [15]: 0%; inhibition at 12.2 µM (A2780 [21]): 0%
